b-catenin transl: alters nuclear translocation of beta-catenin in HeLa cells; immunofluorescence imaging; nuclear translocation activity, % at 5 µM; actives 0.3% (n = 190,000);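 active = nuclear translocation activity above 50% at 5 µM, with a well cell count of 50 or more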;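 also: per-cell ratio of nuclear to cytoplasmic median beta-catenin stain intensity; plate controls were DMSO negative control for no effect and GSK-3 inhibitor IX positive control for full effect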
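Test system: human HeLa cells, endogenous beta-catenin. Times: 24 h compound exposure, 37°C. Measured by: beta-catenin immunofluorescence imaging with DAPI.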
BaF3 parental: parental Ba/F3 viability inhibition as JAK2V617F counter-screen. CellTiter-Glo ATP luminescence. inhibition, % at 5.6 µM. actives 1.1% (n = 220,000). AID 1486;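 active = inhibition above a per-campaign cutoff, the mean inhibition of all tested compounds plus 3 SD, cut at about 27% in these data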;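 also: 0% = DMSO wells and 100% = JAK Inhibitor I control wells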
IEC-6 tox: counter-screen for KLF5 inhibitors: cytotoxicity in IEC-6 cells; IEC-6 cytotoxicity, luminescence viability; inhibition, % at 5 µM; actives 0.78% (n = 290,000);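 also: 0% = plate median of test compound wells and 100% = cytotoxic reference compound wells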
Ba/F3 V617F tox: loss of viability in JAK2V617F-driven Ba/F3 cells. inhibition, % at 5.6 µM. AID 1446. actives 1.1% (n = 220,000). Ba/F3 EpoR-JAK2V617F viability, ATP luminescence;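 active = inhibition above the campaign mean plus 3 SD over all tested compounds, cut at about 24% in these data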;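 also: cytokine-independent growth of Ba/F3 cells driven by EpoR plus mutant JAK2; 0% = DMSO-treated cells and 100% = JAK inhibitor I control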
MT stabilizer: microtubule stabilizers in HeLa cells; HeLa tubulin immunostaining HCS, 24 h; share of cells brighter than vehicle mean+2SD; % tubulin-high responders, % at 10 µM; actives 0.83% (n = 200,000);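 active = plate Z-score above 3 for both tubulin-high and condensed-nucleus cell shares, with cell loss under 80%, at 10 µM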;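 also: anti alpha tubulin signal scored within the nucleus-defined area of each cell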
APP transl inh: APP translation inhibition; AID 1285; SH-SY5Y APP 5'UTR-luciferase reporter, luminescence; inhibition, % at 2 µM; actives 0.82% (n = 190,000);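 active = inhibition above a set limit, derived from the sample mean plus 3 SD, cut at about 45% in these data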
IEC-6 tox confirm: IEC-6 cytotoxicity, confirmation assay | IEC-6 rat intestinal epithelial viability, luminescence | AID 1907 | shares compounds with IEC-6 tox | inhibition, % at 5 µM | actives 63% (n = 1,900);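 also: 0% = vehicle and 100% = reference cytotoxic drug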
Active calls of the source: *. Sampled rows, rich in hits. Any-hit rate of the full collection: about 2.2%. Rule as the data show it, unless noted: active = inhibition above about 22%; inactive = the rest.

Results for COc1cc(NC(=O)c2cc(C)no2)c(OC)cc1Cl ?
IEC-6 tox: -4.6

Results for Cc1ccc(NC2=C/C(=N/S(=O)(=O)c3cccs3)c3ccccc3C2=O)cc1C ?
b-catenin transl: -0.1; BaF3 parental: 3.2; IEC-6 tox: -2.6; Ba/F3 V617F tox: 3.4; MT stabilizer: 2.9; APP transl inh: -40.5

Results for COc1ccc(Nc2nc(-c3sc(C)nc3C)cs2)cc1 ?
IEC-6 tox: 76.4*; IEC-6 tox confirm: 56.1*

Results for CCCCNc1cc(F)nc(N)n1 ?
BaF3 parental: 1.2; IEC-6 tox: 6.6; Ba/F3 V617F tox: -2.1; MT stabilizer: 5.1; APP transl inh: 10.8

Results for Cc1ccnc(NS(=O)(=O)c2ccc(NC(=O)CC(C)c3ccccc3)cc2)n1 (centres undefined) ?
IEC-6 tox: -3.4

How did Cc1ccc(NC(=O)C2CCN(S(=O)(=O)c3ccc4c(c3)NC(=O)C(C)S4)CC2)cc1Cl (centres undefined) do in these assays?
IEC-6 tox: 22.1*; IEC-6 tox confirm: 4.2

Results for O=C(O)CN=CC1=C(O)CC(c2ccccc2)CC1=O (centres undefined) ?
IEC-6 tox: -9.4

How did O=C(NCCN1CCCC1=O)C1CCC(=O)N(CCc2cccc(F)c2)C1 (centres undefined) do in these assays?
IEC-6 tox: -2.6

What do the screens show for `CCCc1cc(=O)oc2c(C)c(OCC(=O)NC3CCN(Cc4ccccc4)CC3)ccc12`?
IEC-6 tox: 0.8

What do the screens show for `Cc1ccsc1/C=N/NC(=O)c1cc(-c2ccncc2)nc2ccccc12`?
b-catenin transl: 44.0; BaF3 parental: 75.5*; IEC-6 tox: 72.4*; Ba/F3 V617F tox: 70.6*; MT stabilizer: 9.6; APP transl inh: 93.8*; IEC-6 tox confirm: 57.8*

How did COc1cc(C(=O)NNC(=S)NC(=O)c2ccc3c(c2)OCO3)cc(OC)c1OC do in these assays?
b-catenin transl: 0.3; BaF3 parental: -1.6; IEC-6 tox: 6.2; Ba/F3 V617F tox: 0.1

Results for Cc1ccc(CSCC(=O)Nc2ccccc2C(=O)O)cc1 ?
IEC-6 tox: 28.9*; IEC-6 tox confirm: 24.8*

What do the screens show for `Cc1ccc(S(=O)(=O)Nc2ccc3c4c(cccc24)CC3)c(C)c1`?
BaF3 parental: 12.5; IEC-6 tox: 26.4*; Ba/F3 V617F tox: 4.1; MT stabilizer: 41.7*; APP transl inh: 3.7; IEC-6 tox confirm: 38.5*

How did Cn1ncc2c(O/N=C(\N)c3ccc(C(C)(C)C)cc3)ncnc21 do in these assays?
b-catenin transl: 25.1; BaF3 parental: 36.1*; IEC-6 tox: 92.7*; Ba/F3 V617F tox: 75.0*; IEC-6 tox confirm: 21.2

How did COc1ccc2nc(-c3ccccc3)nc(SCC(=O)NCC3CCCO3)c2c1 (centres undefined) do in these assays?
IEC-6 tox: 9.3

Results for CCN1CCN(c2c(S(=O)(=O)c3ccc(C)c(C)c3)cnc3ccc(F)cc23)CC1 ?
IEC-6 tox: 7.6

What do the screens show for `O=C(CN(C(=O)c1csnn1)c1ccc2c(c1)OCCO2)NCc1ccccc1`?
IEC-6 tox: -3.3

How did Cc1cc(C(=O)NC2CCCc3c2cnn3-c2ccc(C(C)(C)C)cc2)n[nH]1 (centres undefined) do in these assays?
IEC-6 tox: -7.3

Results for CCn1c(=O)c2cc(C(=O)NCCCOC)sc2c2ccccc21 ?
IEC-6 tox: 22.3*; IEC-6 tox confirm: 13.4

What do the screens show for `CCOCCCNC(=O)c1cc(-c2cccnc2)nc2ccc(S(=O)(=O)N3CCC(C)CC3)cc12`?
IEC-6 tox: 24.4*; IEC-6 tox confirm: 0.6

How did COc1ccc(OC)c(Nc2nc(-c3ccncc3)nc3ccccc23)c1 do in these assays?
IEC-6 tox: -6.1

How did CCNC(=S)NNC(=O)c1cccn(Cc2ccc(Cl)cc2Cl)c1=O do in these assays?
BaF3 parental: 5.9; IEC-6 tox: -7.5; Ba/F3 V617F tox: -1.6; MT stabilizer: 1.0; APP transl inh: -5.5

What do the screens show for `CC(C)(C)C(=O)N1CCN(c2ccc(NC(=O)c3ccc([N+](=O)[O-])o3)cc2)CC1`?
IEC-6 tox: 100.9*; IEC-6 tox confirm: 58.5*

Source: PubChem BioAssay (several laboratories)
